Source: ChEMBL document CHEMBL1128586, “Antihyperglycemic N-sulfonyl-1a,2,6,6a-tetrahydro-1H,4H- [1,3]dioxepino[5,6-b]azirines: synthesis, X-ray structure analysis, conformational behavior, quantitative structure-property relationships, and quantitative structure-activity relationships” (J Med Chem, 1995)

Assays:
Format in all cases: functional
Mus musculus [1] = assay: Hypoglycemic effect of compound 1 hr after subcutaneous administration of 20 mg/kg dose in alloxanized mice and expressed as percent of initial blood glucose level
In short: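 CBA mice of either sex, 20-25 g, made diabetic by single tail-vein alloxan monohydrate 65 mg/kg and tested 48 h later. Compound given sc at 20 mg/kg, dissolved in minimal DMSO and diluted with 0.9% saline. Tail-vein blood sampled before dosing and at 1 h. Glucose measured by enzymatic-colorimetric kit and expressed as percent of the initial sample.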

Mus musculus [2] = assay: Hypoglycemic effect of compound 1 hr after subcutaneous administration of a 20 mg/kg dose in alloxanized mice and expressed as hypoglycemic activity ratio (hAR) taking metformin as standard
In short: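 Alloxan-diabetic CBA mice (65 mg/kg iv alloxan, used after 48 h) received 20 mg/kg sc in DMSO/saline. Glucose was measured enzymatically in tail-vein blood and expressed as %BGL at 1 h. HAR = (100 − %BGL of compound)/(100 − %BGL of metformin), with metformin tested at the same dose and route.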

Mus musculus [3] = assay: Effect on blood glucose levels in healthy mice at intravenous dose of 20 mg/kg at 0 min
In short: (§1)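 Healthy (nondiabetic) fasted animals: CBA mice (20-25 g) or Fischer rats (160-200 g), fasted 16 h before treatment. Single iv or sc dose given at zero time; drug dissolved in minimal DMSO, diluted with 0.9% saline. Tail-vein blood sampled over time; glucose measured by enzymatic-colorimetric kit, expressed as mmol/L whole blood; group sizes 6-12.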

Mus musculus [4] = assay: Effect on blood glucose levels in healthy mice at intravenous dose of 20 mg/kg at 40 min; in short: as §1
Mus musculus [5] = assay: Effect on blood glucose levels in healthy mice at intravenous dose of 20 mg/kg at 60 min; in short: as §1
Mus musculus [6] = assay: Effect on blood glucose levels in healthy mice at intravenous dose of 5 mg/kg at 0 min; in short: as §1
Mus musculus [7] = assay: Effect on blood glucose levels in healthy mice at intravenous dose of 5 mg/kg at 40 min; in short: as §1
Mus musculus [8] = assay: Effect on blood glucose levels in healthy mice at intravenous dose of 5 mg/kg at 60 min; in short: as §1
Mus musculus [9] = assay: Effect on blood glucose levels in healthy mice at subcutaneous dose of 100 mg/kg at 0 min; in short: as §1
Mus musculus [10] = assay: Effect on blood glucose levels in healthy mice at subcutaneous dose of 100 mg/kg at 120 min; in short: as §1
Mus musculus [11] = assay: Effect on blood glucose levels in healthy mice at subcutaneous dose of 100 mg/kg at 60 min; in short: as §1
Mus musculus [12] = assay: Effect on blood glucose levels in healthy mice at subcutaneous dose of 20 mg/kg at 0 min; in short: as §1
Mus musculus [13] = assay: Effect on blood glucose levels in healthy mice at subcutaneous dose of 20 mg/kg at 120 min; in short: as §1
Mus musculus [14] = assay: Effect on blood glucose levels in healthy mice at subcutaneous dose of 20 mg/kg at 60 min; in short: as §1
Rattus norvegicus [15] = assay: Effect on blood glucose levels in healthy rat at subcutaneous dose of 20 mg/kg at 0 min; in short: as §1
Rattus norvegicus [16] = assay: Effect on blood glucose levels in healthy rat at subcutaneous dose of 20 mg/kg at 60 min; in short: as §1

Compound O=S(=O)(c1ccc(F)cc1)N1[C@@H]2COCOC[C@@H]21 (stereo partly specified) has a BGL (Mus musculus [1]) of 76% and an HAR (Mus musculus [2]) of 1.71.

With Cc1ccc(S(=O)(=O)N2[C@@H]3COCOC[C@@H]32)cc1 (stereo partly specified) the BGL (Mus musculus [1]) was 94% and the HAR (Mus musculus [2]) was 0.42.

CC(=O)Nc1ccc(S(=O)(=O)N2[C@@H]3CO[C@@H](C(C)C)OC[C@@H]32)cc1 (stereo partly specified) gave a BGL (Mus musculus [1]) of 85% and an HAR (Mus musculus [2]) of 1.07.

In the case of CC(=O)Nc1ccc(S(=O)(=O)N2[C@@H]3COCOC[C@@H]32)cc1 (stereo partly specified), the BGL (Mus musculus [1]) is reported as 37%, the HAR (Mus musculus [2]) is reported as 4.5 and the Blood glucose (Mus musculus [3]) is reported as 8.83 mM (l of whole blood)-1. For the same compound, the Blood glucose (Mus musculus [4]) was 9.3 mM (l of whole blood)-1, the Blood glucose (Mus musculus [5]) was 8.82 mM (l of whole blood)-1 and the Blood glucose (Mus musculus [6]) was 8.35 mM (l of whole blood)-1. For the same compound, the Blood glucose (Mus musculus [7]) was 8.61 mM (l of whole blood)-1, the Blood glucose (Mus musculus [8]) was 8.72 mM (l of whole blood)-1 and the Blood glucose (Mus musculus [9]) was 11.72 mM (l of whole blood)-1. For the same compound, the Blood glucose (Mus musculus [10]) was 13.17 mM (l of whole blood)-1, the Blood glucose (Mus musculus [11]) was 12.09 mM (l of whole blood)-1 and the Blood glucose (Mus musculus [12]) was 12.43 mM (l of whole blood)-1. The Blood glucose (Mus musculus [13]) was 13.15 mM (l of whole blood)-1, the Blood glucose (Mus musculus [14]) was 14.41 mM (l of whole blood)-1 and the Blood glucose (Rattus norvegicus [15]) was 5.52 mM (l of whole blood)-1. The Blood glucose (Rattus norvegicus [16]) was 5.44 mM (l of whole blood)-1.

COc1ccc(S(=O)(=O)N2[C@@H]3COCOC[C@@H]32)cc1 (stereo partly specified) was tested, and the BGL (Mus musculus [1]) was 78% and the HAR (Mus musculus [2]) was 1.57.

O=S(=O)(c1ccc(Cl)cc1)N1[C@@H]2COCOC[C@@H]21 (stereo partly specified) was tested, and the BGL (Mus musculus [1]) was 77% and the HAR (Mus musculus [2]) was 1.64.

In the case of CN(C)C(=N)NC(=N)N [METFORMIN], the BGL (Mus musculus [1]) is reported as 86% and the HAR (Mus musculus [2]) is reported as 1.

For O=S(=O)(c1ccccc1)N1[C@@H]2COCOC[C@@H]21 (stereo partly specified), the BGL (Mus musculus [1]) was 53% and the HAR (Mus musculus [2]) was 3.36.

With O=S(=O)(c1ccc(Br)cc1)N1[C@@H]2COCOC[C@@H]21 (stereo partly specified) the BGL (Mus musculus [1]) was 107% and the HAR (Mus musculus [2]) was -0.5.

Compound CC(=O)Nc1ccc(S(=O)(=O)N2[C@@H]3CO[C@H](C(C)C)OC[C@@H]32)cc1 (stereo partly specified) has a BGL (Mus musculus [1]) of 84.8% and an HAR (Mus musculus [2]) of 1.08.

CC(C)[C@@H]1OC[C@@H]2[C@H](CO1)N2S(=O)(=O)c1ccc([N+](=O)[O-])cc1 (stereo partly specified) showed a BGL (Mus musculus [1]) of 78% and an HAR (Mus musculus [2]) of 1.57.
